Data set [1] in a line: Half life after i.v. administration to rat. It counts as ADME, organism-based. As to conditions: in vivo, iv. Summed up: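 Rats (n = 4 per group) received 1 μmol/rat intravenously in 0.2 mL PBS, pH 7.4. Tail blood was sampled at several time points. Immunoreactive gentamicin was measured by fluorescence polarization immunoassay, with each point the mean of four rats. Circulating half-life was taken from the decline phase.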

The target of data set [2] is T1, Albumin (Homo sapiens, UniProt P02768). As to the kind of experiment: The compound was evaluated for pharmacokinetic parameters Serum albumin associating affinity.
Data set [3] is described as follows: The compound was evaluated for pharmacokinetic parameters HSA associating affinity. Format: ADME. As to conditions: human. Summed up: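 Human serum albumin (11.4 μM) in 0.05 M HEPES, pH 6.7, preincubated 10 min with or without rising conjugate concentrations. p-Nitrophenyl acetate (PNPA) then added to 1 mM final. Absorbance read at 410 nm 60 min later. IC50 calculated for inhibition of HSA-evoked PNPA hydrolysis, then converted to Kd estimates. FMS-L-serine served as internal standard.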

Data set [4] in a line: Half life for hydrolysis of the compound. It counts as ADME. An outline of the steps: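 Conjugate was incubated in 0.1 M NaHCO3, pH 8.5, at 37 °C. Aliquots were withdrawn over time and assayed with TNBS for the appearance of free amino groups to give the FMS hydrolysis half-life.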
For data set [5], the target named is T1, Albumin. Briefly: The compound was evaluated for albumin associating affinity along with 3.0 M of FMS. An outline of the steps:
(§1)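 Albumin affinity was inferred from the PNPA esterase assay. HSA (11.4 μM, 0.05 M HEPES, pH 6.7) was preincubated 10 min with graded conjugate concentrations, then given 1 mM PNPA (final). A410 was read at 60 min. The resulting IC50 values were converted to Kd estimates.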

The target of data set [6] is T1, Albumin. Briefly: The compound was evaluated for albumin associating affinity 0.7 M of FMS. Summed up: as §1
Data set [7] has as its target T1, Albumin. As to the kind of experiment: The compound was evaluated for albumin associating affinity along with 1.3 M of FMS. An outline of the steps: as §1
For data set [8], the target named is T1, Albumin. As to the kind of experiment: The compound was evaluated for albumin associating affinity along with 2.1 M of FMS. An outline of the steps:
as §1

For data set [9], the system named is Escherichia coli. Briefly: Potency for its ability to inhibit replication of Escherichia coli. Format: functional. An outline of the steps:
(§2)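 Antibacterial potency was measured as inhibition of Escherichia coli replication, expressed as half-maximal inhibitory concentration and as percent of native gentamicin activity.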

For data set [10], the system named is Escherichia coli. As to the kind of experiment: The compound was evaluated for its ability to inhibit replication of Escherichia coli. It counts as functional, organism-based. Summed up:
as §2

Data set [11] deals with T1, Albumin. Briefly: Evaluated for inhibition of Serum albumin evoked PNPA hydrolysis in presence of 2.1 M of FMS. It counts as functional. Summed up: (§3)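 Human serum albumin (11.4 μM) in 0.05 M HEPES, pH 6.7, was preincubated for 10 min with or without increasing concentrations of each FMS-gentamicin conjugate. PNPA was then added to a final 1 mM. Absorbance at 410 nm was read 60 min later, and IC50 was calculated for inhibition of HSA-evoked PNPA hydrolysis.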

Data set [12] concerns the target T1, Albumin. Briefly: Evaluated for inhibition of Serum albumin evoked PNPA hydrolysis in presence of 3.0 M of FMS. Format: functional. Summed up: as §3
Data set [13] has as its target T1, Albumin. Briefly: Evaluated for inhibition of Serum albumin evoked PNPA hydrolysis in presence of 0.7 M of FMS. It counts as functional. Summed up:
as §3

For data set [14], the target named is T1, Albumin. As to the kind of experiment: Evaluated for inhibition of Serum albumin evoked PNPA hydrolysis in presence of 1.3 M of FMS. It counts as functional. An outline of the steps: as §3

pIC50, pKd: −log10 of the molar value. Bounds are passed on as bounds.

T1 sequence (P02768 whole entry): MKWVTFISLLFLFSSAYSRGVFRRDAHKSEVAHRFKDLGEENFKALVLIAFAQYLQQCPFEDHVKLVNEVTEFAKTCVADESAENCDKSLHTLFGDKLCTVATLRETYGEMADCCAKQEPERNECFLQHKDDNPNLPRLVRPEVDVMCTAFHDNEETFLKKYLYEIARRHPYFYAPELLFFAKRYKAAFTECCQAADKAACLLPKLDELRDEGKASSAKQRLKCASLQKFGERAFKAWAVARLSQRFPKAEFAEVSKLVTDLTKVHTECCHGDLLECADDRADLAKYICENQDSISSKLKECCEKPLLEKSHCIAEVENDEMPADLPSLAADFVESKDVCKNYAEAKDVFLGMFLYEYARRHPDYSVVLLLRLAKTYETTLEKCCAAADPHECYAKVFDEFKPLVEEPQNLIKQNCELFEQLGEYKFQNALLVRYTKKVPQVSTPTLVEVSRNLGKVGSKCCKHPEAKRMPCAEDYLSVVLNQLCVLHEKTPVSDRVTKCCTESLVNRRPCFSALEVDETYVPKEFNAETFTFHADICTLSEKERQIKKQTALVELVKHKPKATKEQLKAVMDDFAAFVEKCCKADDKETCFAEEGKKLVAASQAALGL

As to `CNC(C)[C@H]1CCC(N)[C@@H](O[C@@H]2C(N)C[C@@H](NC(=O)OCC3c4ccccc4-c4ccc(S(=O)(=O)O)cc43)C(O[C@H]3OC[C@](C)(O)C(NC)[C@@H]3O)[C@@H]2O)O1` (stereo partly specified), in [1], the half-life – broadly, the time needed for the level to fall by half in the phase considered – is 1.3 h. The pKd (as a rule, the Kd on a negative log10 scale, so that one unit is a factor of ten) in [2] was 4.70.
For the compound `CNC(C)[C@H]1CCC(NC(=O)OCC2c3ccccc3-c3ccc(S(=O)(=O)O)cc32)[C@@H](O[C@@H]2C(NC(=O)OCC3c4ccccc4-c4ccc(S(=O)(=O)O)cc43)C[C@@H](NC(=O)OCC3c4ccccc4-c4ccc(S(=O)(=O)O)cc43)C(O[C@H]3OC[C@](C)(O)C(NC)[C@@H]3O)[C@@H]2O)O1` (stereo partly specified), the half-life in data set [1] was 3.8 h; in data set [4], 8 h. For the same compound, the Ka in data set [3] was determined as 131000 M⁻¹. Further, the pKd in data set [5] is 5.12; in [6], 4.49; in data set [7] it was 4.76; in data set [8], 5.04. In data set [9], this compound registered a Potency of less than 1%. Besides, the pIC50 – broadly, −log10 of the IC50, conventionally taken in molar units – is 4.62 in [10]; 4.64 in data set [11]; 4.72 in data set [12]; 4.10 in [13]; 4.37 in [14].
In data set [2], `CNC(C)[C@H]1CCC(N)[C@@H](O[C@@H]2C(NC(=O)OCC3c4ccccc4-c4ccc(S(=O)(=O)O)cc43)C[C@@H](NC(=O)OCC3c4ccccc4-c4ccc(S(=O)(=O)O)cc43)C(O[C@H]3OC[C@](C)(O)C(NC)[C@@H]3O)[C@@H]2O)O1` (stereo partly specified) gave a pKd of 5.04.

(Values after ChEMBL document CHEMBL1135785, “N-[(2-Sulfo)-9-fluorenylmethoxycarbonyl](3)-gentamicin C(1) is a long-acting prodrug derivative” (J Med Chem, 2002).)
